# Compound activity from PubChem BioAssay.
# HTR2A ag: mouse HTR2A agonism via beta-arrestin recruitment; CHO-K1 mHTR2A beta-arrestin complementation, luminescence; percent of 30 µM serotonin response; AID 624169; P35363; activation, % at 7.6 µM; hit rate 0.66% among 360,000;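 active means activation above a run cutoff, the mean activation of all tested compounds plus 3 SD, cut at about 14% in these data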;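 further: 0% = plate median of compound wells and 100% = 30 µM serotonin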
# MC4R barr agon: activates human MC4R beta-arrestin recruitment; P32245; U2OS MC4R beta-arrestin complementation, luminescence; percent of melanotan II response, DMSO zero; activation, % at 8.9 µM; hit rate 0.98% among 360,000;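 active means activation above a per-plate cutoff, the mean activation of sample wells on that plate plus 3 SD, cut at about 8% in these data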
# Target sequence (P32245 whole entry, looked up): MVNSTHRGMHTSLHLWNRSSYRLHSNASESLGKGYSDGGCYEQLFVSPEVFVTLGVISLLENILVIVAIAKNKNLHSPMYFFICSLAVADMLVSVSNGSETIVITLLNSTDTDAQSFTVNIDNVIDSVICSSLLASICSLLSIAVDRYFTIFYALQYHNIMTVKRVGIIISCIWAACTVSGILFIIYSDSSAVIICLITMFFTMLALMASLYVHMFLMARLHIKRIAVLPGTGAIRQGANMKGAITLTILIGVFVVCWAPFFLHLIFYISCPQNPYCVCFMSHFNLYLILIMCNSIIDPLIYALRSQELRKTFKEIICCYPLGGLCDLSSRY
# MC4R antagonist: antagonists of human melanocortin 4 receptor (MC4R). P32245. MC4R-expressing cells, MTII-stimulated cAMP, LANCE TR-FRET. inhibition, % at 6.5 µM. hit rate 0.48% among 360,000;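 active means inhibition above its plate's cutoff, the mean of tested wells on that plate plus 3 SD, cut at about 29% in these data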;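 further: 0% = Melanotan II alone and 100% = Melanotan II plus saturating MCL0020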
#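 Material – human MC4R-expressing U2OS cells · Repeats – no replicates · Detection – TR-FRET with Eu-cAMP and labeled anti-cAMP, 671 nm · Times – compound 30 min, challenge 1 h, detection 1 h · Compound – single nominal compound dose of 6.5 µM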
# TAAR1 antag: antagonists of human TAAR1. Q96RJ0. CHO RD-HGA16 TAAR1, Fluo-8 calcium fluorescence, antagonist. hit rate 1.5% among 360,000. inhibition, % at 3 µM;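 active means inhibition above a per-plate cutoff, the mean inhibition of test compounds on that plate plus 3 SD, cut at about 49% in these data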;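 further: 0% = DMSO plus EC80 beta-PEA response and 100% = DMSO alone without agonist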
#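 Test system – hTAAR1-expressing CHO RD-HGA16 cells, Gα16-coupled · Reagent – β-PEA at EC80 concentration, post-compound challenge · Compound dosing – 3 µM, single point · Timing – 140 s kinetic read after compound, 140 s after agonist · Detection – Fluo-8 intracellular calcium dye fluorescence, real-time kinetic reads · Control set – DMSO and EC80 PEA controls · Repeats – n of 1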
# TAAR1 ag: agonists of human TAAR1. CHO RD-HGA16 TAAR1, Fluo-8 calcium fluorescence; vehicle wells 0%, saturating PEA agonist 100%. activation, % at 3 µM. hit rate 0.99% among 360,000;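 active means activation above the mean activation of all test compounds in the run plus 3 SD, cut at about 38% in these data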
#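 Test system: RD-HGA16 (CHO) cells co-expressing Gα16 and hTAAR1; dosing: one-point dosing at 3 µM (nominal); timing: 17-24 h seeding, 75 min 37 °C dye, 30 min RT; signal: kinetic Fluo-8 calcium fluorescence; read-out basis: % activation relative to PEA EC100 response; controls: DMSO and PEA EC100; replicates: n 1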
# B2AR ag: agonists of human beta-2 adrenergic receptor inducing internalization | AID 504454 | Am2.2-beta2AR cells, FAP receptor internalization, flow cytometry | P07550 | response, % (no concentration beside the values) | hit rate 0.43% among 340,000;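 active means response above a set limit, near 3 SD of response in nonfluorescent compounds, cut at about 42% in these data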
# OPRM1 ag: activates human mu opioid receptor in HTR2A counterscreen; shares compounds with HTR2A ag; U2OS OPRM1 beta-arrestin PathHunter, luminescence; DMSO 0%, DAMGO 9.3 µM 100%; activation, % at 9.3 µM; hit rate 5.3% among 2,300; AID 624380;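 active means mean activation above the mean of DMSO-only wells plus 3 SD, cut at about 0.5% in these data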
# m5-HT2A ag conf: confirmation of mouse HTR2A serotonin receptor agonists. shares compounds with HTR2A ag. CHO-K1 PathHunter beta-arrestin recruitment, luminescence; DMSO 0%, 30 µM serotonin 100%. activation, % at 7.6 µM. hit rate 19% among 2,300;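 active means mean activation across triplicates above the hit threshold derived in the original primary screen, cut at about 15% in these data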
# An asterisk follows results filed as active; . = not tested or not shown. The list is not random: actives were taken first. Their share in the collection is about 4.3%.
SMILES,HTR2A ag,MC4R barr agon,MC4R antagonist,TAAR1 antag,TAAR1 ag,B2AR ag,OPRM1 ag,m5-HT2A ag conf
COc1ccc2c(C)cc(=O)oc2c1,29*,1,8,-15,1,-5,-1,37*
CCOC(=O)c1c(C)[nH]c(C(=O)COC(=O)c2oc3ccc(OC)cc3c2C)c1C,-1,-1,0,-19,1,-3,.,.
c1ccc(Oc2ncnc3ccccc23)cc1,16*,-2,-5,-7,4,-1,-1,-4
CC(CCc1ccccc1)NC(=O)C(=O)c1c[nH]c2ccccc12 (centres undefined),-2,3,3,-12,-2,3,.,.
CCOC(=O)c1coc(C(=O)OCC)c1C(=O)OCC,6,-2,3,-8,2,4,.,.
CCCC#CCN1CCN(C23CC4CC(CC(C4)C2)C3)CC1,2,-1,11,-17,2,-8,.,.
COC(=O)[C@@]1(C)[C@H]2C(=O)N(C)C(=O)[C@H]2[C@H]2CN=C(SCc3ccccc3)N21,17*,2,5,-10,6,-9,-1,-4
CC1CCCN(C2(O)C(=O)Nc3ccc([N+](=O)[O-])cc32)C1 (centres undefined),17*,0,-6,4,1,-3,-1,-2
CCc1nn2c(=O)cc(COC(=O)c3cc(Cl)c(OC)c(OC)c3)nc2s1,17*,-3,1,23,1,7,0,-3
Nc1c(C(=O)CSc2n[nH]c(-c3ccccc3)n2)c(=O)[nH]c(=O)n1C1CC1,1,1,-2,-9,2,-8,.,.
Cc1ccc(S(=O)(=O)Nc2ccc3c(c2)CC(=O)N([C@H](C)CO)C[C@@H](C)[C@H](CN(C)Cc2ccc(-c4ccccc4)cc2)O3)cc1,19*,1,6,.,.,11,-1,18*
O=C(O)c1ccc(C(S(=O)(=O)c2ccccc2)S(=O)(=O)c2ccccc2)cc1,1,-3,-3,5,1,.,.,.
O=c1c2ccccc2ncn1CCCOc1ccccc1[N+](=O)[O-],-6,-1,0,3,14,4,.,.
CCCOC(=O)C(C)Sc1n[nH]c(=O)[nH]c1=O (centres undefined),14*,-2,5,1,10,2,-1,-2
COc1ccc(CCC(=O)NNC(=O)Cn2nc(C)cc2C)cc1,17*,-2,6,-25,1,-1,-1,-7
C[C@@H](O)C#Cc1ccc2c(c1)O[C@H](CN(C)C(=O)Nc1ccccc1)[C@@H](C)CN([C@@H](C)CO)S2(=O)=O,15*,-1,4,8,6,.,0,8
CS(=O)(=O)N1CCN(c2ccc(NC(=O)C(c3ccccc3)c3ccccc3)cc2)CC1,0,-1,21,-4,5,9,.,.
CC(/C=N/Nc1nc(C)cc(=O)[nH]1)=C\c1ccccc1,0,1,-5,-5,2,-9,.,.
COc1ccc(C(=O)N(C)[C@H]2C[C@H]3c4[nH]c5c(-c6ccccc6)cccc5c4CCN3C(=O)[C@H]2[C@H](C)O)cc1,.,.,.,24,6,.,.,.
COc1ccc(C(=O)N2CCN(CCc3ccccc3)CC2)cc1[N+](=O)[O-],-14,-2,-1,-13,1,2,.,.
COC(=O)C1CCN(CCCOc2ccc(CN3CCN(c4ccc([N+](=O)[O-])cc4)CC3)cc2)CC1,25*,-2,1,-6,2,10,0,75*
OC1OC2COC(c3ccccc3)OC2C(O)C1O (centres undefined),.,.,.,-11,1,.,.,.
Cc1ccc(/C=N/NC(=O)CN2C(=O)CSc3ccccc32)o1,20*,-2,22,3,8,-4,-1,-3
COc1ccc(OC)c(CCNC(=O)c2ccc(NC3=NC4CS(=O)(=O)CC4S3)cc2)c1 (centres undefined),17*,0,1,-9,0,8,0,0
COc1ccc(CN(C)CC(=O)Nc2ccc(N3CCOCC3)cc2)cc1OC,2,-2,1,-17,3,7,.,.
SMILES,HTR2A ag,MC4R barr agon,MC4R antagonist,TAAR1 antag,TAAR1 ag,B2AR ag,OPRM1 ag,m5-HT2A ag conf
O=C(c1c(F)cccc1F)N1CCN(c2ccccc2F)CC1,-8,0,7,-10,9,4,.,.
COc1ccccc1N1CCN(C(=O)c2cccc(NC3=NC4CS(=O)(=O)CC4S3)c2)CC1 (centres undefined),24*,0,1,-2,1,6,-1,-3
COC(=O)C1=C(C)N(C)C(=NCC2CC2)NC1c1ccccc1 (centres undefined),.,.,.,-6,1,.,.,.
CC1(C2CC2)NC(=O)N(CC(=O)Nc2ccc(Cl)c([N+](=O)[O-])c2)C1=O (centres undefined),-2,-5,13,-5,3,-4,.,.
COc1ccc(-c2csc(Cc3nnc4n3CCCCC4)n2)cc1OC,15*,-2,-2,4,10,3,-1,0
COc1ccc(NC(=O)Nc2ccc3c(c2)C(=O)N([C@H](C)CO)C[C@H](C)[C@@H](CN(C)S(=O)(=O)c2ccc(F)cc2)O3)cc1,18*,-1,-2,8,7,-5,-1,-3
CCCCc1nnc(NC(=O)c2ccccc2OCc2c(C)noc2C)s1,0,-2,16,-11,1,7,.,.
CC(C)NC(=O)N[C@H]1CC[C@H](CC(=O)NCc2ccc(Oc3ccccc3)cc2)O[C@@H]1CO,15*,.,.,-1,3,.,-1,-4
CCCN(c1ccccc1F)S(=O)(=O)c1cc(-c2cc(C)no2)ccc1OC,-1,-2,0,13,3,28,.,.
Cc1ccc2nc(-c3ccccc3)cc(C(=O)NCC(c3ccco3)N(C)C)c2c1 (centres undefined),-12,-3,0,8,5,10,.,.
O=C(CN(C(=O)CCC(=O)Nc1ccccn1)c1cccc(F)c1)NCc1ccco1,-3,-2,8,-10,0,3,.,.
CCn1cc(C(=O)N2CCN(c3ccccc3F)CC2)c(=O)c2ccc(C)nc21,15*,-1,-2,-9,-1,3,-1,-2
COCCNc1nc(Oc2ccc(CC(=O)OC)cc2)c2sc(-c3ccccc3)cc2n1,0,4,19,-2,1,.,.,.
CCCc1nc2nc(C)c(NS(=O)(=O)c3ccc(CC(C)C)cc3)c(=O)n2[nH]1,16*,2,3,-22,0,13,-1,-3
